From paper PMC10832541 (Microbial Biotechnology, 2024)
In brackets after ≈: the same amount, converted by molar mass. Entries after “also recorded” stand apart in the source; their conditions may differ.

Columns and labels:
MRSA = experiment: In vitro antibacterial activity; format: cell-based, methicillin‐resistant Staphylococcus aureus; details: MRSA strains; CLSI guidelines; range over strains
MRSE = experiment: In vitro antibacterial activity; format: cell-based, methicillin‐resistant Staphylococcus epidermidis; details: MRSE strains; CLSI guidelines; range over strains
Enterococcus faecium = experiment: In vitro antibacterial activity; format: cell-based; details: Enterococcus faecium strains; CLSI guidelines; range over strains
[1] = test system: MRSA, MRSE, Enterococcus faecalis and Enterococcus faecium; experiment: In vitro antibacterial activity, MIC range over all tested pathogens; format: cell-based; details: E. faecalis and E. faecium strains
Enterococcus faecalis = experiment: In vitro antibacterial activity; format: cell-based; details: Enterococcus faecalis strains; CLSI guidelines; range over strains
SrGT822 = experiment: Substrate spectrum of SrGT822; format: biochemical, Streptomyces sp. 147326; details: dTDP‐L‐rhamnose as donor; LC-MS analysis; products not purified
Summary of the method: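 SrGT822 from Streptomyces sp. 147326 carried a C-terminal His-tag in pET22b(+). It was expressed in E. coli BL21(DE3) with 0.5 mM IPTG at 20°C for 12 h and purified by nickel affinity. Seventeen compounds from various classes were tested as acceptors, with dTDP-L-rhamnose as donor, under the optimized reaction parameters.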

[2] = in water, compared with NOS‐R at pH 6.0; ref Zhao et al., 2023; cited from earlier work
MRSA infection = experiment: In vivo protection of mice infected with MRSA; details: data not shown
[3] = Aqueous solubility at pH 5.0 to 7.0; format: physicochemical; details: pH 6, water
Summary of the method: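 Test compound quantified by HPLC against a standard curve (31.25–1000 ng/mL), with linear regression of peak area against concentration. Aqueous solubility was determined in solutions of pH 5.0 to 7.0, following a previously described method.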

Compound	MIC (MRSA) [µg/mL]	MIC (MRSE) [µg/mL]	MIC (Enterococcus faecium) [µg/mL]	MIC values against all the tested pathogens [1] [µg/mL]	MIC (Enterococcus faecalis) [µg/mL]	conversion rate (monorhamnosylation as a substrate of SrGT822) (SrGT822)	aqueous solubility [2] [µg/mL]	in vivo protection against MRSA infection (MRSA infection)	solubility [3] [µg/mL]
CN[C@H](CC(C)C)C(=O)N[C@H]1C(=O)N[C@@H](CC(N)=O)C(=O)N[C@H]2C(=O)N[C@H]3C(=O)N[C@H](C(=O)N[C@H](C(=O)O)c4cc(O)cc(O)c4-c4cc3ccc4O)[C@H](O)c3ccc(c(Cl)c3)Oc3cc2cc(c3O[C@@H]2O[C@H](CO)[C@@H](O)[C@H](O)[C@H]2O[C@H]2C[C@](C)(N)[C@H](O)[C@H](C)O2)Oc2ccc(cc2Cl)[C@H]1O [Vancomycin]	0.25 to 2	0.125 to 1	1 to 2	0.125 to 2	1 to 2				
nocathiacin I [compound 17]						below 60%			
C=C(NC(=O)c1csc(-c2nc3c(cc2O)-c2nc(cs2)C(=O)NC(C(C)O)C(=O)N/C(=C\C)c2nc(cs2)C(=O)NC2CC(O)C(=O)OCc4cccc5[nH]c(c(C)c45)C(=O)SCC(NC(=O)c4csc2n4)c2nc-3cs2)n1)C(N)=O (stereo not shown) [NOS, Nosiheptide]			0.0078 to 0.0156		0.0078 to 0.0156		0.0283 (≈ 0.0232 µM)		
C=C(NC(=O)c1csc(-c2nc3c(cc2O[C@@H]2O[C@@H](C)[C@H](O)[C@@H](O)[C@H]2O)-c2nc(cs2)C(=O)NC(C(C)O)C(=O)N/C(=C\C)c2nc(cs2)C(=O)NC2CC(O)C(=O)OCc4cccc5[nH]c(c(C)c45)C(=O)SCC(NC(=O)c4csc2n4)c2nc-3cs2)n1)C(N)=O (stereo partly shown) [NOS‐R]	0.03125 to 0.0625	0.03125 to 0.0625	0.0078 to 0.0156	0.0078 to 0.0625	0.0078 to 0.0156			new protective effect against MRSA infection in mice; also recorded: potential in vivo protection	0.526 (≈ 0.384 µM)
